Assay results from ChEMBL document CHEMBL1122463, “2,3-dihydro-3-(1-pyrryl)spiro[benzofuran-2,4'-piperidine]s and 2,3-dihydro-3-(1-pyrryl)spiro[benzofuran-2,3'-pyrrolidine]s: novel antihypertensive agents” (1983).
Where “and” joins values, the source holds several entries; their conditions need not be identical. Identical values can stand only once.

Assays:
[1] = system: Canis familiaris; assay: Hemodynamic effect in sinoaortic- deafferented hypertensive dog measured as mean arterial BP after 0 min of 5 mg/kg dose; assay type: functional, Canis lupus familiaris
[2] = system: Canis familiaris; assay: Hemodynamic effect in sinoaortic- deafferented hypertensive dog measured as heart rate after 60 min of 5 mg/kg dose; assay type: functional, Canis lupus familiaris
[3] = system: Canis familiaris; assay: Effect of compound at a dose of 10 mg/kg iv, on standard cardiovascular in anesthetized normotensive dogs after administration of carbachol; assay type: functional, Canis lupus familiaris, Heart
Method in brief: (§1)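 Trachea intubated, artificially respired, bilateral vagotomy. Femoral artery cannulated for BP, femoral vein for drugs. BP and heart rate recorded continuously. Each iv challenge given twice predrug for matched responses and once after test drug. Doses: epinephrine and norepinephrine 0.5 to 1.0 μg/kg; isoproterenol and carbachol 0.25 μg/kg.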

[4] = system: Rattus norvegicus; assay: (§2) Oral hypotensive activity in spontaneously hypertensive rats by using tail-cuff method measured as change in systolic BP at the dose of 5 mg/kg po.; assay type: functional, Blood
Method in brief: (§3)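 Okamoto-Aoki strain spontaneously hypertensive rats. Compounds were suspended in distilled water with Tween 80 and given orally every day at 50, 30, 10 or 3 mg/kg. Systolic BP was measured by tail-cuff plethysmography on day 1 (predose and 2 h), day 3 (predose and 2 h) and day 5 (predose, 2 and 4 h). The screen used 4 rats; dose-response used 4–8 rats per dose.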

[5] = system: Canis familiaris; assay: Hemodynamic effect in sinoaortic- deafferented hypertensive dog measured as left ventricular pressure after 30 min of 5 mg/kg; assay type: functional, Canis lupus familiaris, Heart left ventricle
[6] = system: Canis familiaris; assay: Hemodynamic effect in sinoaortic- deafferented hypertensive dog measured as heart rate after 0 min of 5 mg/kg dose; assay type: functional, Canis lupus familiaris
[7] = system: Rattus norvegicus; assay: hypotensive activity in renal hypertensive rats by using tail-cuff method measured as post drug BP (day/h) after administration of 10 mg/kg dose po;(day/h=3/2); assay type: functional, Blood
Method in brief: (§4)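 Renal hypertension (modified Grollman) was made in male Sprague-Dawley rats under pentobarbital sodium 50 mg/kg ip. The right kidney was removed, and silk sutures around both poles of the left kidney constricted the parenchyma. After 3 weeks of stabilization, rats with systolic BP >150 mmHg were used. Compounds were given orally. Systolic BP was measured by tail-cuff predose and at the stated day/h after dosing.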

[8] = system: Canis familiaris; assay: Hemodynamic effect in sinoaortic- deafferented hypertensive dog measured as left ventricular pressure after 0 min of 5 mg/kg; assay type: functional, Canis lupus familiaris, Heart left ventricle
[9] = system: Canis familiaris; assay: Effect of compound at a dose of 10 mg/kg iv, on standard cardiovascular in anesthetized normotensive dogs after administration of norepinephrine.; assay type: functional, Canis lupus familiaris, Heart; method in brief: as §1
[10] = system: Canis familiaris; assay: Mean Heart rate before administration at a dose of 10 mg/kg iv.; assay type: functional, Canis lupus familiaris
[11] = system: Canis familiaris; assay: Effect of compound at a dose of 10 mg/kg iv, on standard cardiovascular in anesthetized normotensive dogs before administration of isoproterenol.; assay type: functional, Canis lupus familiaris, Heart; method in brief: as §1
[12] = system: Canis familiaris; assay: Hemodynamic effect in sinoaortic- deafferented hypertensive dog measured as heart rate after 30 min of 5 mg/kg dose; assay type: functional, Canis lupus familiaris
[13] = system: Rattus norvegicus; assay: (§5) Oral hypotensive activity in spontaneously hypertensive rats by using tail-cuff method measured as change in systolic BP at the dose of 50 mg/kg po.; assay type: functional, Blood
Method in brief: (§6)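 Okamoto-Aoki spontaneously hypertensive rats. Compound suspended in distilled water with Tween 80, given po daily, screening dose 50 mg/kg, dose-response at 50, 30, 10 or 3 mg/kg unless stated. Systolic BP by tail-cuff plethysmography on day 1 predose and 2 h, day 3 predose and 2 h, and day 5 predose, 2 and 4 h. Reported as peak decrease on day 3 (or day 5) at 2 h ± SEM. n = 4 in screen, 4–8 per dose.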

[14] = system: Rattus norvegicus; assay: as §2; assay type: functional, Blood; method in brief: as §6; remark: listed apart in the source
[15] = system: Canis familiaris; assay: Effect of compound at a dose of 10 mg/kg iv, on standard cardiovascular in anesthetized normotensive dogs before administration of norepinephrine.; assay type: functional, Canis lupus familiaris, Heart; method in brief: as §1
[16] = system: Rattus norvegicus; assay: as §5; assay type: functional, Blood; method in brief: as §3; remark: listed apart in the source
[17] = system: Canis familiaris; assay: Mean arterial BP after administration at a dose of 10 mg/kg iv.; assay type: functional, Canis lupus familiaris
[18] = system: Canis familiaris; assay: Hemodynamic effect in sinoaortic- deafferented hypertensive dog measured as mean arterial BP after 5 min of 5 mg/kg dose; assay type: functional, Canis lupus familiaris
[19] = system: Canis familiaris; assay: Effect of compound at a dose of 10 mg/kg iv, on standard cardiovascular in anesthetized normotensive dogs after administration of tyramine.; assay type: functional, Canis lupus familiaris, Heart; method in brief: as §1
[20] = system: Rattus norvegicus; assay: Hypotensive activity in renal hypertensive rats by using tail-cuff method measured as post drug BP (day/h) after administration of 10 mg/kg dose po;(day/h=1/2); assay type: functional, Blood
Method in brief: (§7)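 Renal hypertension made in male Sprague-Dawley rats (Grollman modification). Under pentobarbital (50 mg/kg ip), the right kidney was removed and silk sutures tied around both poles of the left kidney to constrict it. After 3 weeks, rats with systolic BP >150 mmHg were used. Compound given po daily to 4 rats. Systolic BP by tail-cuff plethysmography at the listed day/hour after dosing.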

[21] = system: Canis familiaris; assay: Hemodynamic effect in sinoaortic- deafferented hypertensive dog measured as left ventricular pressure after 5 min of 5 mg/kg; assay type: functional, Canis lupus familiaris, Heart left ventricle
[22] = system: Rattus norvegicus; assay: (§8) Oral hypotensive activity in spontaneously hypertensive rats by using tail-cuff method measured as change in systolic BP at the dose of 10 mg/kg po.; assay type: functional, Blood; method in brief: as §6
[23] = system: Canis familiaris; assay: Hemodynamic effect in sinoaortic- deafferented hypertensive dog measured as mean arterial BP after 30 min of 5 mg/kg dose; assay type: functional, Canis lupus familiaris
[24] = system: Canis familiaris; assay: Hemodynamic effect in sinoaortic- deafferented hypertensive dog measured as left ventricular pressure after 60 min of 5 mg/kg; assay type: functional, Canis lupus familiaris, Heart left ventricle
[25] = system: Canis familiaris; assay: Hemodynamic effect in sinoaortic- deafferented hypertensive dog measured as mean arterial BP after 60 min of 5 mg/kg dose; assay type: functional, Canis lupus familiaris
[26] = system: Rattus norvegicus; assay: (§9) Oral hypotensive activity in spontaneously hypertensive rats by using tail-cuff method measured as change in systolic BP at the dose of 25 mg/kg po.; assay type: functional, Blood
Method in brief: (§10)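 SHR of the Okamoto-Aoki strain, dosed orally every day with compound suspended in distilled water with Tween 80. Systolic pressure was taken by tail-cuff plethysmography on day 1 (predose, 2 h), day 3 (predose, 2 h) and day 5 (predose, 2 and 4 h). Initial BP is the pretreatment systolic pressure, with 4–8 rats per dose in the dose-response screen.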

[27] = system: Canis familiaris; assay: Effect of compound at a dose of 10 mg/kg iv, on standard cardiovascular in anesthetized normotensive dogs after administration of epinephrine.; assay type: functional, Canis lupus familiaris, Heart; method in brief: as §1
[28] = system: Rattus norvegicus; assay: Hypotensive activity in renal hypertensive rats by using tail-cuff method measured as initial BP at the dose of 10 mg/kg po.; assay type: functional, Blood; method in brief: as §7
[29] = system: Canis familiaris; assay: Effect of compound at a dose of 10 mg/kg iv, on standard cardiovascular in anesthetized normotensive dogs before administration of epinephrine.; assay type: functional, Canis lupus familiaris, Heart; method in brief: as §1
[30] = system: Canis familiaris; assay: Mean arterial BP before administration at a dose of 10 mg/kg iv.; assay type: functional, Canis lupus familiaris
[31] = system: Canis familiaris; assay: Effect of compound at a dose of 10 mg/kg iv, on standard cardiovascular in anesthetized normotensive dogs after administration of isoproterenol.; assay type: functional, Canis lupus familiaris, Heart; method in brief: as §1
[32] = system: Canis familiaris; assay: Mean Heart rate after. administration at a dose of 10 mg/kg iv.; assay type: functional, Canis lupus familiaris
[33] = system: Rattus norvegicus; assay: hypotensive activity in renal hypertensive rats by using tail-cuff method measured as post drug BP (day/h) after administration of 10 mg/kg dose po;(day/h=3/0); assay type: functional, Blood; method in brief: as §4
[34] = system: Canis familiaris; assay: Effect of compound at a dose of 10 mg/kg iv, on standard cardiovascular in anesthetized normotensive dogs before administration of carbachol; assay type: functional, Canis lupus familiaris, Heart; method in brief: as §1
[35] = system: Rattus norvegicus; assay: as §8; assay type: functional, Blood; method in brief: as §10; remark: listed apart in the source
[36] = system: Canis familiaris; assay: Effect of compound at a dose of 10 mg/kg iv, on standard cardiovascular in anesthetized normotensive dogs before administration of tyramine.; assay type: functional, Canis lupus familiaris, Heart; method in brief: as §1
[37] = system: Canis familiaris; assay: Hemodynamic effect in sinoaortic- deafferented hypertensive dog measured as heart rate after 5 min of 5 mg/kg dose; assay type: functional, Canis lupus familiaris
[38] = system: Rattus norvegicus; assay: as §9; assay type: functional, Blood; method in brief: as §6; remark: listed apart in the source
[39] = system: Rattus norvegicus; assay: hypotensive activity in renal hypertensive rats by using tail-cuff method measured as post drug BP (day/h) after administration of 10 mg/kg dose po;(day/h=2/2); assay type: functional, Blood; method in brief: as §4

CN1CCC2(CC1)Oc1ccccc1C2n1cccc1 (centres undefined)
BP [1]: 175 mmHg
Rate [2]: 160 beats min-1
BP [3]: -29.7 mmHg
BP [4]: 184 mmHg
dP/dt [5]: 26.2 1/Pmax s
Rate [6]: 194 beats min-1
BP [7]: 97 mmHg
dP/dt [8]: 24.2 1/Pmax s
BP [9]: 58 mmHg
Rate [10]: 147 beats min-1
BP [11]: -38 mmHg
Rate [12]: 174 beats min-1
Delta blood pressure [13]: 39 mmHg
Delta blood pressure [14]: 30 mmHg
BP [15]: 57 mmHg
BP [16]: 202 mmHg
BP [17]: 82.3 mmHg
BP [18]: 123 mmHg
BP [19]: 48 mmHg
BP [20]: 196 mmHg
dP/dt [21]: 26 1/Pmax s
Delta blood pressure [22]: 50 mmHg
BP [23]: 129 mmHg
dP/dt [24]: 23.4 1/Pmax s
BP [25]: 129 mmHg
BP [26]: 196 mmHg
BP [27]: 67 mmHg
BP [28]: 206 mmHg
BP [29]: 53.7 mmHg
BP [30]: 117 mmHg
BP [31]: -30 mmHg
Rate [32]: 113 beats min-1
BP [33]: 183 mmHg
BP [34]: -49.2 mmHg
BP [35]: 190 mmHg
BP [36]: 52.5 mmHg
Rate [37]: 154 beats min-1
Delta blood pressure [38]: 58 mmHg
BP [39]: 184 mmHg and 170 mmHg
